Assay results reported in ChEMBL document CHEMBL1152560, “Substituted 2-arylbenzothiazoles as kinase inhibitors: hit-to-lead optimization” (Bioorg Med Chem, 2009).

Assays:
[1] = biological target: Platelet-derived growth factor receptor beta (Homo sapiens, UniProt P09619); test: Inhibition of PDGFRbeta by microplate scintillation counting
Procedure, shortened: (§1)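 Substrates: tetra(LRRWSLG) for Aurora A/B; poly(Ala,Glu,Lys,Tyr)6:2:5:1 for PDGFRβ; poly(Glu,Tyr)4:1 for TIE2 and VEGFR2. Stopped with 2% H3PO4.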

Aurora kinase B = Aurora kinase B (Homo sapiens, UniProt Q96GD4); test: Inhibition of Aurora-B by microplate scintillation counting; procedure, shortened: as §1
Aurora kinase B, sequence (Q96GD4 whole entry): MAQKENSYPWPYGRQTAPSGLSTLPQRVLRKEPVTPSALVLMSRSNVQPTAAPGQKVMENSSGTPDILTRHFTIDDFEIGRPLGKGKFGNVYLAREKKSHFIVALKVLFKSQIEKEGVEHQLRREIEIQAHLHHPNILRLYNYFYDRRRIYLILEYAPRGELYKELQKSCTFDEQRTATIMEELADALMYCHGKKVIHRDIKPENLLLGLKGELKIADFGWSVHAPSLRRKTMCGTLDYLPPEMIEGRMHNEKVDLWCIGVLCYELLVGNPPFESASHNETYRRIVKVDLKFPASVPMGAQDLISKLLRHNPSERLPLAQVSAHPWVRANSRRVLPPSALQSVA

Aurora kinase A = biological target: T1, Aurora kinase A (Homo sapiens, UniProt O14965); test: Inhibition of Aurora-A by microplate scintillation counting; procedure, shortened: as §1
T1 sequence (O14965 whole entry): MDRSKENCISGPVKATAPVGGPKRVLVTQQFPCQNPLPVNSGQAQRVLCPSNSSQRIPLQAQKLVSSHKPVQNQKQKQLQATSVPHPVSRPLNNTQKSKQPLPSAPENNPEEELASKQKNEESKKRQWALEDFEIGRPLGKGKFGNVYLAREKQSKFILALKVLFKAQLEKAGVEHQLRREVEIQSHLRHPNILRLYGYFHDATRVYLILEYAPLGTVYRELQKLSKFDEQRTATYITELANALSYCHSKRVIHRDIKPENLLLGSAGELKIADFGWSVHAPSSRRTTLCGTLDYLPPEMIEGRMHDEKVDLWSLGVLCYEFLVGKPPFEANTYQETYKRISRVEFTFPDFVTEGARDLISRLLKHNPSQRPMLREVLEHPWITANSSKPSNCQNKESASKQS

Angiopoietin-1 receptor [2] = biological target: T2, Angiopoietin-1 receptor (Homo sapiens, UniProt Q02763); test: Inhibition of TIE2 by microplate scintillation counting
[3] = biological target: Receptor tyrosine-protein kinase erbB-2 (Homo sapiens, UniProt P04626); test: Inhibition of ERBB2 by microplate scintillation counting
Receptor tyrosine-protein kinase erbB-2, sequence (P04626 whole entry): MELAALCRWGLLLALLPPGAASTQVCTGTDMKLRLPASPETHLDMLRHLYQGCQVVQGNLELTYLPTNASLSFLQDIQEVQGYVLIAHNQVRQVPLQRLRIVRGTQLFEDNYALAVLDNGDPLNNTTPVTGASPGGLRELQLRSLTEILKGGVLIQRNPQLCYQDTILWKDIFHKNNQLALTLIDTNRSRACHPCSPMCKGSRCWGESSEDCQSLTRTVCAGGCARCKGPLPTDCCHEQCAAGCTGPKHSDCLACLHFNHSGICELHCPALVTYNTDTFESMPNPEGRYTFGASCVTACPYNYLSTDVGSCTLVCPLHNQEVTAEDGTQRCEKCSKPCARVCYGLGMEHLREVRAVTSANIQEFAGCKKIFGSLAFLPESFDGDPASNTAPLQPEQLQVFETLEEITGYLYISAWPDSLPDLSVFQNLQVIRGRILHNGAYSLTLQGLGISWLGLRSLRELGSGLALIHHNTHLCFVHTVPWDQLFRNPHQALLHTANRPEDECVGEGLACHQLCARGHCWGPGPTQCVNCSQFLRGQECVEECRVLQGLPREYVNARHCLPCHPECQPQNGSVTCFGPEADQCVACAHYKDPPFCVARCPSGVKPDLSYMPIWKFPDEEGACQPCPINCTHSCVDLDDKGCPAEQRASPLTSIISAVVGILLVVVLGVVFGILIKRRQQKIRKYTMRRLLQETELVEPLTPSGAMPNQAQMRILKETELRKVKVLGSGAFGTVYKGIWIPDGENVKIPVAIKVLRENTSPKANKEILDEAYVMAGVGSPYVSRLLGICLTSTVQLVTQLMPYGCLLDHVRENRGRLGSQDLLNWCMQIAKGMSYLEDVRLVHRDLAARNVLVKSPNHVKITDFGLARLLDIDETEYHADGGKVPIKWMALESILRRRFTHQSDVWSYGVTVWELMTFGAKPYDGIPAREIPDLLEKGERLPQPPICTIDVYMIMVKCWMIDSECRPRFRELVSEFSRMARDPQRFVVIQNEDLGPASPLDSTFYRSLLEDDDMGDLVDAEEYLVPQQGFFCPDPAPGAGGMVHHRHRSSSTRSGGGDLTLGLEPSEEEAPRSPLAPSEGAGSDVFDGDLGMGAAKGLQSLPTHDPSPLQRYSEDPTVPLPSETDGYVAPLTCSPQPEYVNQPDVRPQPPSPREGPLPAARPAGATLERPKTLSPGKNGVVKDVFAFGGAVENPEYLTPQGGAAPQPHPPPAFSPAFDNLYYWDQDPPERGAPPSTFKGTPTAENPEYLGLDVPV
Procedure, shortened: (§2)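 Radiometric FlashPlate assay using recombinant kinase (10–200 ng/well) with poly(Glu,Tyr)4:1 substrate. Buffer: 60 mM HEPES-NaOH pH 7.5, 3 mM MgCl2, 3 mM MnCl2, 3 µM orthovanadate, 1.2 mM DTT, PEG 20000, 1 µM [γ-33P]-ATP. Run 80 min at 30 °C, stopped with H3PO4, and 33P incorporation counted.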

[4] = biological target: T3, Epidermal growth factor receptor (Homo sapiens, UniProt P00533); test: Inhibition of wild type EGF-R by microplate scintillation counting
[5] = biological target: T3, Epidermal growth factor receptor; test: Inhibition of EGFR in human HCT116 cells by cellular phosphorylation assay
Angiopoietin-1 receptor [6] = biological target: T2, Angiopoietin-1 receptor; test: Inhibition of TIE2 in human HCT116 cells by cellular phosphorylation assay; format: cell-based, HCT-116
Procedure, shortened: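 TIE2 autophosphorylation in cells expressing the receptor. Compound was applied, cells were stimulated, then lysed with phosphoprotein levels preserved. Phosphorylation was quantified by sandwich ELISA with a receptor-specific capture antibody and anti-phosphotyrosine antibody, relative to the stimulated high control.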

[7] = biological target: Vascular endothelial growth factor receptor 3 (Homo sapiens, UniProt P35916); test: Inhibition of VEGFR3 by microplate scintillation counting; procedure, shortened: as §2
Vascular endothelial growth factor receptor 3, sequence (P35916 whole entry): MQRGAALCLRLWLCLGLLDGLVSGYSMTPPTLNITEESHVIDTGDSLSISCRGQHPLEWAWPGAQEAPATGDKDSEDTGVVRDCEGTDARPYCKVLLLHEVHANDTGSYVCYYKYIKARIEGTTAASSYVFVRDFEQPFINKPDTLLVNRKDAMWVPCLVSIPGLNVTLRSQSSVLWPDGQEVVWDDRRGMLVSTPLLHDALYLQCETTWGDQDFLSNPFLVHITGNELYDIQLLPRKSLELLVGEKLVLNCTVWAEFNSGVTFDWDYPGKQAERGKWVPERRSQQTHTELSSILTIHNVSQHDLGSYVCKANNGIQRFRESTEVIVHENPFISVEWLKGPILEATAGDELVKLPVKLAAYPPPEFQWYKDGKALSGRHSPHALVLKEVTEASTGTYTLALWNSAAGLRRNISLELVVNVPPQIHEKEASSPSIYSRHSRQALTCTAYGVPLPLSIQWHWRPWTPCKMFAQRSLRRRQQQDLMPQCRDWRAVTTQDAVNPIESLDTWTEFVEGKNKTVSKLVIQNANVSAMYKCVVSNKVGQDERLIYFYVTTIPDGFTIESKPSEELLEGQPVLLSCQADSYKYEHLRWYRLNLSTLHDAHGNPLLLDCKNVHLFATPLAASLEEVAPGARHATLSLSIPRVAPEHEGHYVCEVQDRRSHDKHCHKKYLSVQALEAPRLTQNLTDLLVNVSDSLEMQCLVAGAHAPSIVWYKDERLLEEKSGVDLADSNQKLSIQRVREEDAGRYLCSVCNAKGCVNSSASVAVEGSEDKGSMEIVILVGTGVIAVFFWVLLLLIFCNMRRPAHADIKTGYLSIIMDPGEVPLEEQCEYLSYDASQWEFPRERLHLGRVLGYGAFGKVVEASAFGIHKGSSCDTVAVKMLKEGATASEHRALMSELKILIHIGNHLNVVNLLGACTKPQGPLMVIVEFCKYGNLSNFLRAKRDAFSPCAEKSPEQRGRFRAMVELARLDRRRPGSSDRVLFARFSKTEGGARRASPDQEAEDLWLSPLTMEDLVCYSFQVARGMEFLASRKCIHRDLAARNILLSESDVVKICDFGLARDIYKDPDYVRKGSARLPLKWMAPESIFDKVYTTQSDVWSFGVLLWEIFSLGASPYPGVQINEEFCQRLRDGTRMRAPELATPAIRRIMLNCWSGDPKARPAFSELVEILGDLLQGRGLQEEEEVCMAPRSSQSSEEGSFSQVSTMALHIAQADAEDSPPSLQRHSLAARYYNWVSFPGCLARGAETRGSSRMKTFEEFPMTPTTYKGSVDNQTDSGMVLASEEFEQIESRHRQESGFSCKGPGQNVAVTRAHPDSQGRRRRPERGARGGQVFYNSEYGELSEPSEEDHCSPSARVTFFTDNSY

[8] = biological target: Vascular endothelial growth factor receptor 2 (Homo sapiens, UniProt P35968); test: Inhibition of VEGFR2 by microplate scintillation counting
Vascular endothelial growth factor receptor 2, sequence (P35968 whole entry): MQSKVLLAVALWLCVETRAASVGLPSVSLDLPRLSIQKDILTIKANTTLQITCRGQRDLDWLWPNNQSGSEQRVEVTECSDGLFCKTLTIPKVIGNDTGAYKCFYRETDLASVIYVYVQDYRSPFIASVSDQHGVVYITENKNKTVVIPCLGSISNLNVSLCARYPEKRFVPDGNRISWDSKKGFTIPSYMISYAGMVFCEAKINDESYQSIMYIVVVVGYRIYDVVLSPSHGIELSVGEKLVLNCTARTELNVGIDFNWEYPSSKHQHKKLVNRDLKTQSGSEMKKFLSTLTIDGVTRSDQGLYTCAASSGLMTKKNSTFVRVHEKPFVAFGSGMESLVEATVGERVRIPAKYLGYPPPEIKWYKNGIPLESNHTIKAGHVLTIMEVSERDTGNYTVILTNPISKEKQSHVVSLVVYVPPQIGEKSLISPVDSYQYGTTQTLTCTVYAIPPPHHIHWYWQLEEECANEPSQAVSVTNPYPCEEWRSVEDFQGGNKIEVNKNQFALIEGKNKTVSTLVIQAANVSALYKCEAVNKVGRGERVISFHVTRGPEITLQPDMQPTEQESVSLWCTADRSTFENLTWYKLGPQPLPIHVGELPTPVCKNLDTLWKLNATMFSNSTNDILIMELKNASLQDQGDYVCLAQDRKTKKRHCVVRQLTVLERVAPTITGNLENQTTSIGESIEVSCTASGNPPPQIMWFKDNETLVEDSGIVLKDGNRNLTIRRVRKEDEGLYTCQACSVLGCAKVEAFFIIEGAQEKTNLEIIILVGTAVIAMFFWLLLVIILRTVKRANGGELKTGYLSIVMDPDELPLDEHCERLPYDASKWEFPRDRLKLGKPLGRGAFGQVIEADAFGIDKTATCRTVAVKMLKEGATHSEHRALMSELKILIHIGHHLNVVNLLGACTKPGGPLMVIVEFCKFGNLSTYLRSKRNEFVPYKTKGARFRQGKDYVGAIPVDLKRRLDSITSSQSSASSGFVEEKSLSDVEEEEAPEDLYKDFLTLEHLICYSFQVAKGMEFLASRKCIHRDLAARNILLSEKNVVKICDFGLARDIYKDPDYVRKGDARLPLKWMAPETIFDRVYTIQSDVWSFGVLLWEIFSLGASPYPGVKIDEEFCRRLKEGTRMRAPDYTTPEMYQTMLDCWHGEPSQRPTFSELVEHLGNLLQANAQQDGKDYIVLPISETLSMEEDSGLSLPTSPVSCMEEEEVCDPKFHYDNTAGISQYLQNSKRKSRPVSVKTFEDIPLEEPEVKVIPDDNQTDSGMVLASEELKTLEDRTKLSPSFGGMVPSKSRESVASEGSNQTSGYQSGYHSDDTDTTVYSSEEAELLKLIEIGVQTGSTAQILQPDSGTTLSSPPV

| IC50 [1] | IC50 (Aurora kinase B) | IC50 (Aurora kinase A) | IC50 (Angiopoietin-1 receptor [2]) | IC50 [3] | IC50 [4] | EC50 [5] | EC50 (Angiopoietin-1 receptor [6]) | IC50 [7] | IC50 [8] | Structure (SMILES) |
| --- | --- | --- | --- | --- | --- | --- | --- | --- | --- | --- |
| 7700 nM | 4800 nM | 690 nM | 510 nM | 180 nM | 44 nM |  |  |  |  | COc1cc2ncnc(Nc3ccc(-c4nc5ccccc5s4)c(Cl)c3)c2cc1OCCCN1CCN(C)CC1 |
| > 10000 nM | 62 nM | 24 nM | 510 nM | > 10000 nM | > 10000 nM | > 10000 nM | > 10000 nM | 1300 nM | 610 nM | COc1cc2c(Nc3ccc(-c4nc5cc(Cl)ccc5s4)cc3)ncnc2cc1OCCCN1CCN(C)CC1 |
| 6700 nM | 440 nM | 340 nM | 38 nM | 490 nM |  |  |  | 340 nM |  | COc1cc2c(Nc3ccc(-c4nc5ccccc5s4)cc3C)ncnc2cc1OCCCN1CCN(C)CC1 |
| 3600 nM | 78 nM | 27 nM | 37 nM | 38 nM |  |  | 10000 nM | 470 nM | 120 nM | COc1cc2c(Nc3ccc(-c4nc5ccccc5s4)c(Cl)c3)ncnc2cc1OCCCN1CCN(C)CC1 |
| 3800 nM | > 10000 nM | 1600 nM | 1400 nM | 47 nM | 15 nM |  |  |  |  | COc1cc2ncnc(Nc3ccc(-c4nc5ccccc5s4)c(OC)c3)c2cc1OCCCN1CCN(C)CC1 |
| 1400 nM | 60 nM | 14 nM | 54 nM | 100 nM | 46 nM |  |  | 69 nM | 12 nM | COc1cc2c(Nc3ccc(-c4nc5ccccc5s4)cc3)ncnc2cc1OCCCN1CCN(C)CC1 |
| 3800 nM | 510 nM | 110 nM |  | 2200 nM |  |  |  |  |  | COc1cc2ncnc(Nc3ccc(-c4nc5ccccc5s4)cc3)c2cc1OCCCN1CCN(C)CC1 |
| 8000 nM | 64 nM | 54 nM | 410 nM | 2300 nM | 260 nM |  |  | 9300 nM | 2500 nM | COc1cc2c(Nc3ccc(-c4nc5ccc(Cl)cc5s4)cc3)ncnc2cc1OCCCN1CCN(C)CC1 |
| > 10000 nM | 2100 nM | 1200 nM | > 10000 nM | > 10000 nM | > 10000 nM |  |  |  |  | COc1cc2ncnc(Nc3ccc(-c4nc5cc(C(F)(F)F)ccc5s4)cc3)c2cc1OCCCN1CCN(C)CC1 |
|  | > 10000 nM | > 10000 nM |  |  | 63 nM |  |  |  | > 10000 nM | COc1cc(-c2nc3ccccc3s2)ccc1Nc1ncnc2cc(OC)c(OC)cc12 |
| 7900 nM | 260 nM | 230 nM | 68 nM |  |  |  |  | 1500 nM | 350 nM | COc1cc2c(Nc3ccc(-c4nc5ccccc5s4)c(C)c3)ncnc2cc1OCCCN1CCN(C)CC1 |
| 3400 nM | 41 nM | 26 nM | 235 nM | 6950 nM | 730 nM | > 10000 nM | > 10000 nM | 865 nM | 335 nM | COc1cc2c(Nc3ccc(-c4nc5ccc(F)cc5s4)cc3)ncnc2cc1OCCCN1CCN(C)CC1 |
| 4400 nM | 28 nM | 26 nM | 29 nM | 2400 nM | 805 nM | > 10000 nM | 2100 nM | 350 nM | 62 nM | COc1cc2c(Nc3ccc(-c4nc5ccccc5s4)cc3F)ncnc2cc1OCCCN1CCN(C)CC1 |
| 10000 nM | 410 nM | 390 nM | 360 nM | > 10000 nM | 4500 nM |  |  |  |  | COc1cc2ncnc(Nc3ccc(-c4nc5ccccc5s4)cc3F)c2cc1OCCCN1CCN(C)CC1 |
| 9200 nM | 90 nM | 85 nM | 615 nM | > 10000 nM | 6200 nM |  |  | 3000 nM | 2250 nM | COc1cc2c(Nc3ccc(-c4nc5ccc(Cl)cc5s4)cc3F)ncnc2cc1OCCCN1CCN(C)CC1 |
| > 10000 nM | > 10000 nM | 9400 nM | 350 nM | 5900 nM | 1400 nM |  |  |  |  | COc1cc2ncnc(Nc3ccc(-c4nc5ccccc5s4)cc3C)c2cc1OCCCN1CCN(C)CC1 |
| 9100 nM | 520 nM | 290 nM | 590 nM | > 10000 nM | > 10000 nM |  |  | > 10000 nM | > 10000 nM | COc1cc2c(Nc3ccc(-c4nc5ccccc5s4)cc3OC(F)(F)F)ncnc2cc1OCCCN1CCN(C)CC1 |
|  |  |  |  |  |  |  |  |  | 6300 nM | COc1cc2ncnc(Nc3ccc(-c4nc5ccccc5s4)cc3)c2cc1OC |
| 8700 nM | 670 nM | 200 nM | 3100 nM | > 10000 nM | 2300 nM |  |  |  |  | COc1cc2ncnc(Nc3ccc(-c4nc5ccccc5s4)c(F)c3)c2cc1OCCCN1CCN(C)CC1 |
| 2100 nM | 27 nM | 9 nM | 9 nM | 300 nM | 430 nM | > 10000 nM | > 10000 nM | 210 nM | 44 nM | COc1cc2c(Nc3ccc(-c4nc5ccccc5s4)c(F)c3)ncnc2cc1OCCCN1CCN(C)CC1 |
| 10000 nM | 640 nM | 300 nM | 5300 nM | > 10000 nM | 3300 nM |  |  |  |  | COc1cc2ncnc(Nc3ccc(-c4nc5ccccc5s4)c(O)c3)c2cc1OCCCN1CCN(C)CC1 |
|  | 4200 nM | > 10000 nM |  |  | 2200 nM |  |  |  | 6900 nM | COc1cc2ncnc(Nc3ccc(-c4nc5ccccc5s4)cc3O)c2cc1OC |
| > 10000 nM | 8000 nM | 3300 nM | > 10000 nM |  |  |  |  | > 10000 nM | > 10000 nM | COc1cc2c(N(C)c3ccc(-c4nc5ccccc5s4)c(OC)c3)ncnc2cc1OCCCN1CCN(C)CC1 |
| > 10000 nM | 800 nM | 800 nM | 880 nM | 2300 nM | 230 nM |  |  |  |  | COc1cc2ncnc(Nc3ccc(-c4nc5ccccc5s4)cc3O)c2cc1OCCCN1CCN(C)CC1 |
| 9900 nM | 500 nM | 400 nM | 4000 nM | > 10000 nM | > 10000 nM |  |  |  |  | COc1cc2ncnc(Nc3ccc(-c4nc5cc(Cl)ccc5s4)cc3)c2cc1OCCCN1CCN(C)CC1 |
| > 10000 nM | 270 nM | 230 nM | 230 nM | 3600 nM | 350 nM |  |  | 4500 nM | 280 nM | COc1cc2c(Nc3ccc(-c4nc5ccccc5s4)cc3O)ncnc2cc1OCCCN1CCN(C)CC1 |
| > 10000 nM | 1900 nM | 1300 nM | 6100 nM | > 10000 nM | > 10000 nM |  |  |  |  | COc1cc(-c2nc3ccccc3s2)ccc1Nc1ncnc2cc(OC)c(OCCCN3CCN(C)CC3)cc12 |
| > 10000 nM | 48 nM | 62 nM | 390 nM | 130 nM | 200 nM |  |  | 1900 nM | 690 nM | COc1ccc2nc(-c3ccc(Nc4ncnc5cc(OCCCN6CCN(C)CC6)c(OC)cc45)cc3)sc2c1 |
